The record followed here is ChEMBL document CHEMBL3865807, “Syntheses and photodynamic activity of some glucose-conjugated BODIPY dyes” (Eur J Med Chem, 2016).

The test system of data set [1] is A549. Description: Photocytotoxicity against human A549 cells assessed as decrease in cell viability at 500 to 5000 nM preincubated for 1 hr followed by 0.77 mW/cm2 white light irradiation measured after 24 hrs by MTT assay. In kind it is functional, cell-based. The note with it: TDE = time-dependent effect. Put shortly:
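A549 cells (1×10^4/well), plated overnight, given compound for 1 h in serum-free medium, washed twice with PBS, irradiated 0.5, 1, 2 or 4 h at 0.77 mW/cm² (37 °C, 5% CO₂), then 24 h in regular medium; MTT 0.5 mg/mL for 6 h, formazan dissolved in 0.01 N HCl/10% SDS, A550.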
(Formazan colour is commonly taken as a measure of viable cells.)

Data set [2] is described as follows: Photocytotoxicity against human A549 cells assessed as decrease in cell viability preincubated for 1 hr followed by 0.77 mW/cm2 white light irradiation for 80 mins measured after 24 hrs by MTT assay. The data set is classed as functional, cell-based. The note with it: A549, light or radiation study. A digest of the protocol:
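IC50 from MTT: A549 cells (1×10^4/well) given graded compound concentrations 1 h in serum-free DMEM (vehicle ≤0.1% DMSO), washed, photo-exposed 80 min at 0.77 mW/cm², regular medium 24 h; MTT 0.5 mg/mL 6 h, A550; viability relative to vehicle control; four replicates, three experiments, mean ± SEM.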

Data set [3] can be described thus: Cytotoxicity against human A549 cells assessed as decrease in cell viability up to 200 uM after 48 hrs under dark condition by MTT assay. In kind it is toxicity, cell-based. The note with it: a549, 48 h. Put shortly:
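Dark toxicity: A549 cells treated as in the MTT protocol (1 h compound exposure, serum-free medium, washed) with no light, then assessed at 48 h by MTT (0.5 mg/mL, 6 h, formazan in HCl/SDS, A550).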

The nature of data set [4]: Drug uptake in cytoplasm of human A549 cells at 1 uM after 0.25 to 3 hrs by Hoechst 33342 staining based fluorescence microscopy. Conditions: a549, 1 µM. In kind it is ADME, cell-based. A digest of the protocol: (§1)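 A549 cells on coverslips loaded with dyes (1 µM) for 0.25, 0.5, 1, 2 or 3 h at 37 °C, washed, counterstained with Hoechst 33342 (10 µM), mounted in 70% glycerol; red dye and blue nuclear fluorescence imaged by fluorescence microscopy (40×) and overlaid.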

Data set [5] is described as follows: Drug uptake in human A549 cells assessed as mean fluorescence intensity at 2.5 uM after 24 hrs by flow cytometry (reference value: 2.4 +/- 1.1). In kind it is ADME, cell-based. The note with it: a549, 24 h. (In flow cytometry, cells or beads pass a laser one at a time.)
Data set [6] in a line: Drug uptake in human A549 cells assessed as mean fluorescence intensity at 2.5 uM after 16 hrs by flow cytometry (reference value: 2.4 +/- 1.1). In kind it is ADME, cell-based. The note with it: a549, 16 h.
The nature of data set [7]: Drug uptake in human A549 cells assessed as mean fluorescence intensity at 2.5 uM after 2 hrs by flow cytometry (reference value: 2.4 +/- 1.1). In kind it is ADME, cell-based. Conditions: a549, 2 h.
The nature of data set [8]: Drug uptake in human A549 cells assessed as mean fluorescence intensity at 2.5 uM after 8 hrs by flow cytometry (reference value: 2.4 +/- 1.1). The data set is classed as ADME, cell-based. The note with it: a549, 8 h.
The nature of data set [9]: Drug uptake in human A549 cells assessed as mean fluorescence intensity at 2.5 uM after 4 hrs by flow cytometry (reference value: 2.4 +/- 1.1). The data set is classed as ADME, cell-based. Conditions: a549, 4 h.
Data set [10] deals with A549. Description: Photocytotoxicity against human A549 cells assessed as necrosis at 2.5 uM preincubated for 1 hr followed by 0.77 mW/cm2 white light irradiation for 80 mins measured after 2 hrs by trypan blue staining based phase contrast microscopy. In kind it is functional, cell-based. A digest of the protocol:
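Cells (1×10^5/well) on coverslips treated 1 h with dye (2.5 µM) or 0.1% DMSO, irradiated 80 min, serum added, 2 h later washed, stained with 0.1% trypan blue in PBS for 5 min, then viewed by phase-contrast microscopy at 40×.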

Data set [11] is filed under the species Bos taurus. As to the kind of experiment: Binding affinity to calf thymus duplex DNA assessed as decrease in intensities of maximum absorption at 20 uM by spectrophotometric titration analysis.
The species entered for data set [12] is Bos taurus. Description: Binding affinity to calf thymus duplex DNA assessed as decrease in intensities of maximum absorption at 20 uM by spectrophotometric titration analysis.
The species named for data set [13] is Bos taurus. As to the kind of experiment: Binding affinity to calf thymus duplex DNA by UV-visible spectra analysis.
The nature of data set [14]: Drug uptake in human A549 cells at 1 uM after 0.25 to 3 hrs by Hoechst 33342 staining based fluorescence microscopy. The data set is classed as ADME, cell-based. The note with it: a549, 1 µM. A digest of the protocol: as §1

Each structure is given as a SMILES string. Calls of active or inactive are those of the source. The rule behind the calls is not given here. Bounds are passed on as bounds.

On to `CCC1=C(C)C2=C(c3ccccc3)c3c(C)c(CC)c(C)n3[B-](F)(F)[N+]2=C1/C=C/c1ccc(O)cc1`, for which the Activity result with A549 [1] was “Tde”; in data set [3] it was “Non-Toxic”. Also, the IC50 (commonly the concentration that gives 50% inhibition) in [2] stood at 6.4 µM. For the same molecule, in data set [4], the Drug uptake result is on record as “Active”.

With `CCC1=C(C)C2=C(C)c3c(C)c(CC)c(C)n3[B-](F)(F)[N+]2=C1/C=C/c1ccc(O)cc1`, the Activity result with A549 [1] is “Tde”; in data set [3], “Non-Toxic”. For the same molecule, the IC50 in [2] was determined as 6.5 µM. For the same molecule, the Flu intensity in data set [5] was found to be 38.4; in [6], 40.9; in data set [7], 88; in data set [8], 43.9; in data set [9], 53.7. The Drug uptake entry in [4] is recorded as “Active”.

Take `CCC1=C(C)C2=C(c3ccc(O)cc3)c3c(C)c(CC)c(C)n3[B-](F)(F)[N+]2=C1C`: the Activity result was “Tde” with A549 [1] and “Non-Toxic” in [3]. The IC50 in data set [2] is 2.1 µM. The outcome with A549 [10] was Active. Besides, the Drug uptake entry in data set [4] was “Active”.

Regarding `CCC1=C(C)C2=C(c3ccc(O[C@H]4O[C@H](CO)[C@@H](O)[C@H](O)[C@H]4O)cc3)c3c(C)c(CC)c(C)n3[B-](F)(F)[N+]2=C1C`, the Activity result in the data set on A549 [1] is “Tde”; in [3], “Non-Toxic”. Also, the outcome in the data set filed under Bos taurus [11] and in the data set filed under Bos taurus [12] was Active. Moreover, the half-inhibitory concentration (IC50) in data set [2] was above 10 µM. The Drug uptake result in [4] was “Active”. Moreover, the Kb in the data set filed under Bos taurus [13] turned out to be 3.4 ×10⁴ /M.

Regarding `CCC1=C(C)C2=C(C)c3c(C)c(CC)c(C)n3[B-](F)(F)[N+]2=C1C`, the IC50 in data set [2] turned out to be 6.8 µM. Moreover, the Drug uptake result in data set [14] is on record as “Active”.

For the molecule `CCC1=C(C)C2=C(c3ccccc3)c3c(C)c(CC)c(C)n3[B-](F)(F)[N+]2=C1/C=C/c1ccc(O[C@H]2O[C@H](CO)[C@@H](O)[C@H](O)[C@H]2O)cc1`, the Activity result was “Tde” in the data set with A549 [1] and “Non-Toxic” in data set [3]. The IC50 in data set [2] amounted to 2.5 µM. In data set [4], the Drug uptake entry was “Active”.
